In publication PMC9988221 (Journal of Clinical Psychopharmacology, 2023):
Like-named read-outs stand apart in the source and are kept apart here. Marks after values point to notes of the source that are not given here.

Legend:
[1] = type: in vivo, human; conditions: for Cmax, gMean / AUC(0-t) / AUC(0-inf) / half-life / Cmax / AUC0–tz, gMean: plasma; for AUC(0-t) / AUC(0-inf) / half-life / Cmax: male, human; for AUC(0-t): AUC0–tz; for AUC(0-inf): AUC0–∞; for AUC0–tz, Adjusted gMean Ratio (90% CI) / Cmax, Adjusted gMean Ratio (90% CI): probe drug + steady-state BI 425809 25 mg vs probe drug only
[2] = biological target: P-gp (Homo sapiens, UniProt P08183); type: in vitro ADME; conditions: Caco-2 cell monolayer; zosuquidar 1 μM, BI 425809 1-100 μM
In short: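 Bidirectional Caco-2 monolayer transport in HBSS with 15 mM HEPES, pH 7.4, after 30 min equilibration. [³H]digoxin (1 μM) went in the donor side, and test compound (1–100 μM) or zosuquidar (1 μM) on both sides. After 30 min preincubation, sampling ran to 90 min and was read by scintillation counting. Papp gave the B-to-A/A-to-B efflux ratio, and IC50 with slope factor came from nonlinear regression of efflux ratio against inhibitor concentration.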

[3] = +BI 425809 25 mg at steady state
[4] = Probe Drug + BI 425809 25 mg once daily at steady state, healthy males
[5] = arithmetic mean (SD), +BI 425809 25 mg at steady state
[6] = gMean, Probe Drug + BI 425809 25 mg once daily at steady state, healthy males
[7] = gMean, Probe Drug Only, healthy males
[8] = probe drug alone (cocktail or digoxin alone)

P-gp, sequence (P08183 whole entry): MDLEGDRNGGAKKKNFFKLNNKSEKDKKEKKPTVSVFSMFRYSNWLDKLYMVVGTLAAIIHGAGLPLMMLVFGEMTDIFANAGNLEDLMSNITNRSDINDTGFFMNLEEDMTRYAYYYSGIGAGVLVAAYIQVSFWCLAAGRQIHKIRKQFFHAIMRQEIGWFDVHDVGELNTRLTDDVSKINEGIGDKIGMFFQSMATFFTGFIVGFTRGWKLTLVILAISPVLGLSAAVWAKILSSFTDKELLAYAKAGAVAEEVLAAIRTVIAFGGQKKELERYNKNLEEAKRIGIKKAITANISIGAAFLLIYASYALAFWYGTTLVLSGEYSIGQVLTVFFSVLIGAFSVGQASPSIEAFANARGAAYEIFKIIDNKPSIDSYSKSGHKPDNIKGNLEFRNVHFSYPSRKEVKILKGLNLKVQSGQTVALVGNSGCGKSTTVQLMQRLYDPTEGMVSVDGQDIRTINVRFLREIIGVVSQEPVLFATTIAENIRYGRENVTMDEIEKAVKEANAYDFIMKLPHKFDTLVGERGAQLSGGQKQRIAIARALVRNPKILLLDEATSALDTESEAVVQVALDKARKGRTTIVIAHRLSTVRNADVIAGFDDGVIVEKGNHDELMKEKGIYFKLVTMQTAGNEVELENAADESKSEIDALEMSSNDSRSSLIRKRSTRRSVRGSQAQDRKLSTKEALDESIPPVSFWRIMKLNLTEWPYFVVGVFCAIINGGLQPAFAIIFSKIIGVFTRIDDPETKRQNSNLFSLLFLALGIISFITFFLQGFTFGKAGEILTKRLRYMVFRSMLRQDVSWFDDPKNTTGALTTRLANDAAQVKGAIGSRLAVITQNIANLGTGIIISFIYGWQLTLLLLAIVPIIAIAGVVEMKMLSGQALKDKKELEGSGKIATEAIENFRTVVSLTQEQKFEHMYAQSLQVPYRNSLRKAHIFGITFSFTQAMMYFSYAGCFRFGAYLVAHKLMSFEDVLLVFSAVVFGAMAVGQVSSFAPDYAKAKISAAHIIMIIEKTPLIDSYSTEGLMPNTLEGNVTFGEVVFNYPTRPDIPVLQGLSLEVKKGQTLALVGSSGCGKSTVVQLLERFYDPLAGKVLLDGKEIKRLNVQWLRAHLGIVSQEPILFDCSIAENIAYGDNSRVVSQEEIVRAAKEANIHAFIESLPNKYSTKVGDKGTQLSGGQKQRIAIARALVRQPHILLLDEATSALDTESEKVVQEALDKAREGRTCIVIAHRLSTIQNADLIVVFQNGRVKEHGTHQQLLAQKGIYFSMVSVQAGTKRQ

| Structure (SMILES) | Cmax, gMean [1, 4] [ng/mL] | Cmax, gMean ([1]; Probe Drug Only, healthy males) [ng/mL] | AUC(0-t) [1, 5] [ng·h/mL] | AUC(0-t) [1, 6] [ng·h/mL] | AUC(0-t) [1, 7] [ng·h/mL] | AUC(0-inf) [1, 5] [ng·h/mL] | AUC0–tz, Adjusted gMean Ratio (90% CI) [1] | Cmax, Adjusted gMean Ratio (90% CI) [1] | Cmax, arithmetic mean (SD) [1, 8] | Cmax [1, 5] [ng/mL] | Cmax [1, 6] [ng/mL] | Cmax [1, 7] [ng/mL] | AUC0–tz, arithmetic mean (SD) [1, 3] | AUC0–∞, arithmetic mean (SD) [1, 3] | AUC0–tz, gMean [1, 4] | AUC0–tz, gMean ([1]; Probe Drug Only, healthy males) | AUC0–tz, arithmetic mean (SD) [1, 8] | AUC0–∞, arithmetic mean (SD) [1, 8] | further results |
| --- | --- | --- | --- | --- | --- | --- | --- | --- | --- | --- | --- | --- | --- | --- | --- | --- | --- | --- | --- |
| C[C@H]1O[C@@H](O[C@H]2[C@@H](O)C[C@H](O[C@H]3[C@@H](O)C[C@H](O[C@H]4CC[C@@]5(C)[C@H](CC[C@@H]6[C@@H]5C[C@@H](O)[C@]5(C)[C@@H](C7=CC(=O)OC7)CC[C@]65O)C4)O[C@@H]3C)O[C@@H]2C)C[C@H](O)[C@@H]1O [Digoxin, digoxin] | 1.1 | 1.1 | 10 | 9.5 | 9.7 | 20.1 | 97.9 (86.6–110.6) % | 100.6 (86.9–116.5) % | 1.1 (0.3) ng/mL | – | – | – | – | – | – | – | – | – | Cmax, arithmetic mean (SD) [1, 3]: 1.1 (0.3) ng/mL; half-life ([1]; t1/2, arithmetic mean (SD), +BI 425809 25 mg at steady state): 54.2 h; adjusted gMean ratios for AUC0–tz and Cmax (in words) ([1]; presence vs absence of steady-state BI 425809): within ±4% of 100% |
| Cc1ncc2n1-c1ccc(Cl)cc1C(c1ccccc1F)=NC2 [Midazolam, midazolam] | – | – | 16.7 | 16.6 | 23.5 | 17.4 | 70.6 (63.9–78.1) % | 77.6 (67.3–89.4) % | 9.03 (3.3)* ng/mL | 6.9 | 6.6 | 8.5 | – | – | – | – | – | – | decrease of the adjusted gMean ratio ([1]; BI 425809 25 mg once daily): 29.4%; half-life ([1]; t1/2, gMean (geometric coefficient of variation), on a background of steady-state BI 425809): 2.8 h; t1/2, gMean (geometric coefficient of variation) ([1]; midazolam alone): 3.3 [22.8] hours; AUC0–tz, Adjusted gMean Ratio (90% CI) ([1]; listed as midazolam): 70.6%; Cmax, Adjusted gMean Ratio (90% CI) ([1]; listed as midazolam): 77.6% |
| COc1ccc2[nH]c([S+]([O-])Cc3ncc(C)c(OC)c3C)nc2c1 (centres unmarked) [Omeprazole, omeprazole] | – | – | – | 430 | 483 | 609 | – | – | – | 257 | 225 | 220 | 604.0 (733.0) ng⋅h/mL | – | – | – | – | – | – |
| CC(=O)C[C@H](c1ccccc1)c1c(O)c2ccccc2oc1=O [R-warfarin] | 541.8 | 525.0 | – | – | – | – | – | – | – | – | – | – | 23,000.0 (5360.0) ng⋅h/mL | 27,500.0 (7200.0) ng⋅h/mL | 22,457.1 ng⋅h/mL | 22,615.1 ng⋅h/mL | 23,000.0 (4860.0) ng⋅h/mL | 27,900.0 (6680.0) ng⋅h/mL | – |
| CC(=O)C[C@@H](c1ccccc1)c1c(O)c2ccccc2oc1=O [S-warfarin] | 553.7 | – | – | – | – | – | – | – | – | – | – | – | 15,600.0 (3590.0) ng⋅h/mL | 17,000.0 (3880.0) ng⋅h/mL | 15,205.1 ng⋅h/mL | 15,107.9 ng⋅h/mL | 15,400.0 (3480.0) ng⋅h/mL | 16,900.0 (3870.0) ng⋅h/mL | – |
| O[C@@H](COc1cccc2ncccc12)CN1CCN([C@@H]2c3ccccc3[C@@H]3[C@H](c4ccccc42)C3(F)F)CC1 [zosuquidar] | – | – | – | – | – | – | – | – | – | – | – | – | – | – | – | – | – | – | effect on P-gp-mediated transcellular transport of digoxin (in words) [2]: inhibited |
